Source: PubChem (several laboratories)
Shown are actives, neighbours in structure and some others; about 2.6% of the full set was active somewhere.
rCAG binder: binds r(CAG) RNA repeats; r(CAG) RNA repeat, TO-PRO-1 dye displacement fluorescence; inhibition, % at 3 µM; AID 651821; 370,000 tested, 1.3% active;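 active = inhibition above the plate cutoff, the mean of all test compounds on that plate plus 3 SD, cut at about 35% in these data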;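 also: 0% = DMSO alone and 100% = 100 µM mitoxantrone as full dye displacement; higher means more dye released from RNA so lower well fluorescence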
Rev-erbA mod: modulators of human Rev-erb alpha DNA binding. P20393. Rev-erbα–FITC-DNA binding, fluorescence polarization, 90 min. activity, % at 10 µM. 370,000 tested, 0.79% active. AID 1259318;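 active = activity above about 14%, limit read from the data; passing the limit was not always enough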;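 also: 0% = DMSO wells with 35 nM protein and 100% = DMSO wells with 750 nM protein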
Target sequence (P20393 whole entry, looked up): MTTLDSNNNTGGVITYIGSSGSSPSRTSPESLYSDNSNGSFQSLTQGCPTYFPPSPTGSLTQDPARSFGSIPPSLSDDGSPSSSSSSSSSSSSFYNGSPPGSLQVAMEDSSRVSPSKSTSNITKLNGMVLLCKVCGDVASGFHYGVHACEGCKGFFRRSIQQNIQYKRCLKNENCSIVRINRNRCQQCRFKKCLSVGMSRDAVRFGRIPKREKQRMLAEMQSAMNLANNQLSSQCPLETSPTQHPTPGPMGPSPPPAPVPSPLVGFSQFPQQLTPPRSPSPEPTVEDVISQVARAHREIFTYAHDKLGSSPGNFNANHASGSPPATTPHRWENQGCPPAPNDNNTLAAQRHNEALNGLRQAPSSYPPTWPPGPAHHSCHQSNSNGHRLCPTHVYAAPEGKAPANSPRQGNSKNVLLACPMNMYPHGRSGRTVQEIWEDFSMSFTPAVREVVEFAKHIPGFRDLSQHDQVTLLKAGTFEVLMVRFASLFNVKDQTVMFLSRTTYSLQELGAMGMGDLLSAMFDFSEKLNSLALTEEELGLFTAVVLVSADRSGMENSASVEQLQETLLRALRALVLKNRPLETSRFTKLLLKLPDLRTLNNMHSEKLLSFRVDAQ
PG9 binder: PG9 antibody binding by small molecule; inhibition, % at 6.7 µM; AID 624416; 360,000 tested, 0.43% active; TR-FRET gp120-PG9 antibody binding; in the data active = inhibition above about 8.5%
NR2E3 ag-1: agonists of human nuclear receptor NR2E3; Q9Y5X4; GST-NR2E3/biotin-RetCOR TR-FRET, 1536-well; inhibition of corepressor binding, % at 4.78 µM; 320,000 tested, 0.12% active; AID 2300;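 active = percent inhibition above the cutoff of mean plus 3 SD of all tested compounds, set per screening campaign, cut at about 20% in these data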;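 also: 0% = DMSO wells and 100% = biotin wells as full block of FRET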
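Test system – NR2E3–RetCOR corepressor complex · Quantity – NR2E3 fusion 1.35 nM · Buffer or medium – Tris pH 7.5 · Incubation – Compound–protein incubation for 5 h at 4 °C · Technique – TR-FRET, Eu(K)-anti-GST donor, streptavidin-D2 acceptor, ex 340, em 617/671 nm · Evaluation – percent inhibition of 671/617 nm emission ratio versus biotin and DMSO controls · Plate – 1536-well format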
NR2E3 ag-2: agonists of human NR2E3 nuclear receptor. CHO-S Gal4-NCOR/VP16-NR2E3 two-hybrid, luciferase. inhibition of corepressor binding, % at 3.98 µM. 360,000 tested, 0.35% active;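 active = inhibition above the mean of all tested compounds plus 3 SD, cut at about 70% in these data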;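 also: 0% = DMSO with NR2E3 transfected cells and 100% = cells lacking NR2E3 construct; higher means lower luciferase signal from less NR2E3 corepressor binding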
NR2E3 ag confirm: NR2E3 agonism confirmed in two-hybrid assay; shares compounds with NR2E3 ag-2; CHO-S mammalian two-hybrid NR2E3-NCOR, luciferase luminescence; inhibition, % at 3.98 µM; 2,300 tested, 51% active; AID 624378;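 active = average inhibition above a cutoff equal to the mean inhibition of all tested compounds plus one SD, cut at about 70% in these data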;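 also: 0% = DMSO in NR2E3 cells and 100% = DMSO in cells lacking NR2E3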
GAL4-VP16 luc: GAL4-VP16 reporter inhibition in NR2E3 agonist counterscreen; shares compounds with NR2E3 ag-2; CHO-S GAL4-VP16 luciferase reporter, luminescence; inhibition, % at 3.98 µM; 2,300 tested, 29% active;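 active = mean inhibition above a cutoff equal to the average over all tested compounds plus one standard deviation, cut at about 70% in these data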;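 also: luciferase from a UAS reporter driven by GAL4-VP16 transactivation; 0% = DMSO with VP16-transfected cells and 100% = DMSO with cells lacking VP16; higher means less reporter light so more repression of VP16 activity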
* marks the source's active call; other numbers are inactive results; / = not tested or not shown.

SMILES | rCAG binder | Rev-erbA mod | PG9 binder | NR2E3 ag-1 | NR2E3 ag-2 | NR2E3 ag confirm | GAL4-VP16 luc
O=C(O)[C@@H](S)[C@@H](S)C(=O)O | / | -1.9 | / | / | / | / | /
CCN(CC)c1ccc(C(=C2C=CC(=[N+](CC)CC)C=C2)c2ccc(N(CC)CC)cc2)cc1 | 21.9 | -18.7 | -128.2 | / | 101.2* | 99.4* | 92.2*
COc1cccc(N2CCN(c3nc(-c4ccccc4C)cc(=O)[nH]3)CC2)c1 | -4.0 | -3.5 | 0.6 | / | 93.0* | 98.1* | 2.5
NNC(=S)NCCc1ccccc1 | 0.5 | -2.5 | -1.1 | -3.5 | 66.1 | -2.1 | -7.3
CC(Oc1ccc(Br)cc1)c1nc2c3ccccc3nc(=S)n2[nH]1 (stereo not given) | 36.0* | 8.4 | -2.1 | -1.3 | 82.8* | 89.0* | 41.0
Cc1ccccc1-c1nnc(SCC(=O)NC2CCS(=O)(=O)C2)n1C (stereo not given) | 2.6 | 0.9 | 1.1 | / | -2.1 | / | /
COCCN(CCOC)C(=O)[C@H](CCc1ccccc1)NC(=O)[C@H]1O[C@@H](n2cnc3c(N)ncnc32)[C@H](O)[C@@H]1O | -0.8 | 4.0 | 0.9 | / | / | / | /
CC1=NN(C(N)=S)C(=O)C1N=Nc1ccccc1[N+](=O)[O-] (stereo not given) | 2.6 | -0.1 | -4.0 | / | -1.5 | / | /
Cc1sc2nc(-c3cccnc3)[nH]c(=O)c2c1-c1ccccc1 | 3.0 | -3.3 | 0.1 | 6.2 | -6.0 | / | /
COc1ccc(CCNC(=O)/C=C/c2ccc3ccccc3n2)cc1OC | 1.7 | -2.8 | -3.0 | 3.4 | 48.4 | -8.6 | -14.6
COc1ccc(-c2csc(NC(=O)C3CCN(c4ncnc5sc(C)c(C)c45)CC3)n2)cc1OC | 12.2 | 0.1 | -1.2 | -2.8 | 78.0* | 73.9* | 79.0*
CCCS(=O)(=O)NC(=O)C1(C)CCCN(C(=O)c2oc3ccccc3c2C)C1 (stereo not given) | 6.5 | -0.6 | -1.6 | / | -39.5 | / | /
CCCOc1ccc(S(=O)(=O)NCc2ccc(OC)cc2)cc1 | -4.7 | 3.9 | -0.5 | 0.6 | 50.3 | 63.4 | 49.1
O=C(C(=O)N1CCN(C(=O)C2CCCC2)CC1)c1cccc(C(F)(F)F)c1 | 1.4 | -5.1 | -0.6 | / | / | / | /
C[C@H]1C2CC(OC(=O)Nc3ccc4c(c3)OCO4)C(C2)[C@H]2CCCCN21 (stereo not given in full) | 0.5 | 1.6 | / | / | / | / | /
CC(/C=N/NC(=O)c1ccc(CN2c3cccc4cccc(c34)S2(=O)=O)cc1)c1ccccc1 (stereo not given) | 17.4 | -0.6 | -0.5 | -1.4 | 2.9 | / | /
CCC(=O)Nc1sc(C(=O)Nc2ccccc2F)c(C)c1C(=O)OC | -0.9 | 1.9 | -2.3 | -0.5 | -32.8 | / | /
CN(C)c1ccc(-c2ccnc3c2CC(C)(C(=O)NCCc2ccccc2)O3)cc1 (stereo not given) | -1.4 | 4.0 | 0.1 | / | 2.7 | / | /
COc1ccc(/C=N\NC(=O)c2ccccc2Br)cc1COc1c(F)c(F)cc(F)c1F | 5.3 | 12.7 | 2.9 | -0.1 | 48.6 | 34.7 | 50.7
Nc1nc(Cl)cc(N2CCC(c3cc(-c4ccc(Cl)cc4)n[nH]3)CC2)n1 | 2.2 | 4.5 | -1.1 | 3.7 | 91.5* | 97.9* | 73.0*
CC(Oc1ccc(Cl)cc1Cl)c1nc(-c2ccc(NC(=O)c3ccncc3)cc2)no1 (stereo not given) | 16.2 | -2.0 | -2.6 | -3.4 | 50.6 | 77.6* | 72.2*
O=C(NCc1c(F)cccc1F)c1cc(COc2c(F)cccc2F)on1 | -3.1 | 2.6 | -2.7 | 3.0 | 88.6* | -27.5 | -48.9
Cc1cc(=S)nc(-c2ccccn2)[nH]1 | -3.8 | -6.9 | -1.6 | 0.9 | 76.1* | -6.2 | -12.4
O=C(NCc1ccc(C(F)(F)F)cc1)C1CC(c2ccc(C(F)(F)F)cc2)=NO1 (stereo not given) | -5.2 | -2.0 | -0.5 | 2.0 | 80.9* | 80.9* | 60.4
O=C(Cc1ccc(NC(=O)C2CCN(C(=O)CCc3ccccc3)CC2)cc1)Nc1cccc(C(=O)N2CCCC2)c1 | 4.2 | -3.2 | 0.0 | / | / | / | /
CCOC(=O)C(=O)NNc1ccc(C)cc1 | -0.1 | 4.0 | -1.2 | 4.4 | 59.7 | 25.3 | 8.8
CC(=O)N1CC(C)Sc2ccc(S(=O)(=O)NCc3ccc(F)cc3)cc21 (stereo not given) | -0.6 | -0.2 | 0.5 | 2.7 | 27.3 | / | /
Cc1ccc(S(=O)(=O)N2CCC(=O)N(CCOCc3ccc(C(F)(F)F)cc3)CC2)cc1 | -8.7 | -1.9 | -0.1 | 2.0 | 81.3* | 88.3* | 70.8*
O=S1(=O)c2ccc(Br)cc2OC2CCCC[C@@H]2N1Cc1ccccc1 (stereo not given in full) | 5.3 | 4.1 | -0.4 | / | / | / | /
